The text below walks through data of ChEMBL document CHEMBL4396885, “Thioether-based 2-aminobenzamide derivatives: Novel HDAC inhibitors with potent in vitro and in vivo antitumor activity” (Eur J Med Chem, 2019).

Each structure is given as a SMILES string.

Holding throughout (type): ADME, organism-based
Series [1] is described as follows: Half life in ICR mouse at 4 mg/kg, iv after 0.08 to 24 hrs by LC-MS/MS analysis. The following applies: in vivo. The gist of the method:
(§1)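 Male ICR mice (29.7~37.4 g), single iv dose 4 mg/kg in DMSO:40% SBE-β-CD 20:80 (v/v). Retro-orbital blood at 0.08–24 h into EDTA-K2 tubes; plasma protein-precipitated with acetonitrile containing internal standards, analysed by LC-MS/MS; n=3 per time point; noncompartmental analysis.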

A short description of series [2]: Clearance in ICR mouse at 4 mg/kg, iv after 0.08 to 24 hrs by LC-MS/MS analysis. Conditions: in vivo. The gist of the method: as §1
The nature of series [3]: Volume of distribution at steady state n ICR mouse at 4 mg/kg, iv after 0.08 to 24 hrs by LC-MS/MS analysis. The following applies: in vivo, read-out: Vdss. The gist of the method: as §1

In the case of `Nc1ccccc1NC(=O)c1ccc(COc2ccc(F)cc2)cc1`, in series [1], the half-life (usually the time needed for the level to fall by half in the phase considered) is 33.6 min. Moreover, the clearance – broadly, the rate of elimination divided by the concentration – in series [2] is 118 mL/min/kg. Besides, in series [3], the Vd was 2.33 L/kg.
